Assay results from different studies.
Each line is one published result; the experiments were not run side by side.
Target: Mitogen-activated protein kinase kinase kinase 12 (MAP3K12, Homo sapiens, UniProt Q12852)
Sequence (Q12852 1-859, as in one of the studies): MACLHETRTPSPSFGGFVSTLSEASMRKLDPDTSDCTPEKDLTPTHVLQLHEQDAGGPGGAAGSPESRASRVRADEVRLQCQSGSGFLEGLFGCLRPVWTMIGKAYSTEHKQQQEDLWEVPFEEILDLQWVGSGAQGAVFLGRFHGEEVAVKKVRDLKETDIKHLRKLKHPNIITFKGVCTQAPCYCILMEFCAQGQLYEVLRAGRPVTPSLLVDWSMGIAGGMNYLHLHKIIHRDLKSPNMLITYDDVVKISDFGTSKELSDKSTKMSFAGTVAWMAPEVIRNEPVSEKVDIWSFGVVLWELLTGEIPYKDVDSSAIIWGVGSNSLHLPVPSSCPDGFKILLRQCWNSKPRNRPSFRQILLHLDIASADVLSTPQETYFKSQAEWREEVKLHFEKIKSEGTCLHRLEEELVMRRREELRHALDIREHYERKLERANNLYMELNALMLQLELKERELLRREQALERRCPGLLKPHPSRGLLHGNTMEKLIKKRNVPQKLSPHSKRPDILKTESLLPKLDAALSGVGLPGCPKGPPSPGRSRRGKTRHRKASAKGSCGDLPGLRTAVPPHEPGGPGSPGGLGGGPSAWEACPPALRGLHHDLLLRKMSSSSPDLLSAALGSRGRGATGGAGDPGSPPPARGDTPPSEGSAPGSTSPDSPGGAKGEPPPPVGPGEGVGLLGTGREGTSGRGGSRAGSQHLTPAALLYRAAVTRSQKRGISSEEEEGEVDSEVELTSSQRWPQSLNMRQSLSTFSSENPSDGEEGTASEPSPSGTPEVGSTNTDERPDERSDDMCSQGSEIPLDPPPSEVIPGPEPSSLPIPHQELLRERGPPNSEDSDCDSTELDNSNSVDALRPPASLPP

Compound	test	conditions	remaining binding [%]
COc1cnc(Nc2cccc(S(N)(=O)=O)c2)nc1N1CCN(c2ccccc2)CC1	binding, competition with immobilised ligand	1 µM	72
CN(CCCC(F)(F)F)c1nccc(-c2cnn3ncccc23)n1	binding	1 µM	100
O=C(NCCCN1CCOCC1)c1ccc(Nc2nccc(-c3cc4ccccc4s3)n2)cc1	binding, competition with immobilised ligand	1 µM	54
CC1CCCN1c1nccc(-c2cnn3ncccc23)n1 (centres unmarked)	binding	1 µM	100
O=C(c1ccc(Nc2ncc(Cl)c(-c3ccc(Cl)s3)n2)cc1)N1CCC(N2CCCC2)CC1	binding, competition with immobilised ligand	1 µM	7.8
CNC(=O)[C@@H]1CC[C@@H](n2c(-c3ccc4cnccc4c3)nc3ccc(C(=O)NCc4cccc(C(N)=O)c4)cc32)C1	binding, competition with immobilised ligand	1 µM	100
c1cncc(-c2cccc(Nc3nccc(NC4CCCCC4)n3)c2)c1	binding, competition with immobilised ligand	10 µM	67
Nc1ncc2c(n1)-c1c([nH]c3ccc(C#CC4CC4)cc13)CCCC2	binding, competition with immobilised ligand	1 µM	93
CN([C@@H]1CCc2c(CC(=O)O)c3ccccc3n2C1)S(=O)(=O)c1ccc(F)cc1	cell-free assay, competition with immobilised ligand	1 µM	100
CN(C)c1nccc(-c2cnc3ncccn23)n1	binding	1 µM	67
CC(=O)C1=C(C)N(c2cccc(C(F)(F)F)c2)C(=O)N[C@@H]1c1ccc(C#N)nc1	cell-free assay, competition with immobilised ligand	1 µM	86.8
Cc1cnn2ncc(-c3ccnc(N(C)C)n3)c2c1	binding	1 µM	83
FC(F)(F)c1ccc2c(c1)nc(-c1cccnc1)n2C1CC1	cell-free assay, competition with immobilised ligand	1 µM	100
Cc1cnc(Nc2ccc(C(=O)N3CCC(N4CCCC4)CC3)cc2)nc1-c1cc2ccccc2s1	binding, competition with immobilised ligand	1 µM	8.3
O=C(Nc1cnc(Oc2ccc(F)cc2)nc1)N1CCc2ncccc2[C@@H]1c1ccc(F)cc1	cell-free assay, competition with immobilised ligand	1 µM	100
F[C@@H]1CCN(c2nccc(-c3cnn4ncccc34)n2)C1	binding	1 µM	100
CN1CCN(c2cnc3c(C4CCN(C(=O)c5ccc(OC(F)(F)F)cc5N)CC4)ncnc3c2)CC1	cell-free assay, competition with immobilised ligand	1 µM	100
C[C@@H]1CCN(c2nccc(-c3cnn4ncccc34)n2)C1	binding	1 µM	75
C[C@@H]1CN(c2cc(-c3n[nH]c4ccc(OC5(C)CC5)cc34)ncn2)C[C@H](C)O1	cell-free assay, competition with immobilised ligand	0.1 µM	82
O=C(NCC1CCOCC1)c1n[nH]cc1NC(=O)c1c(F)cccc1F	binding, competition with immobilised ligand	1 µM	85
